# Publication PMC2880618 (Bioconjugate chemistry, 2009)
# Values joined by “and” are separate entries in the source; they are usually repeats but may differ in a detail not shown here. Equal entries are not always repeated.
# Columns and labels:
# [1] = Lipophilicity, shake flask 1-octanol/PBS pH 7.4; format: physicochemical; details: 1-octanol/phosphate-buffered saline
# Summary of the method: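 Shake-flask partition: ~500 Kcpm radiotracer added to 1 mL 1-octanol plus 1 mL PBS pH 7.4, in triplicate. Tubes vortexed 3 min and layers allowed to separate. 100 μL aliquots of each phase counted for radioactivity; log P calculated from the counts.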
# B16F1 melanoma cells = assay: In vitro uptake assay in melanoma cells; format: cell-based, mouse; details: 1×10^6 cells/tube, 60 min, room temperature, n=3 tubes
# Summary of the method: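 B16F1 mouse melanoma cells grown in DMEM with 10% FBS at 37°C, 5% CO2. At 80–90% confluence they were trypsinized and resuspended in PBS pH 7.4. Aliquots of 1×10^5, 5×10^5, 8×10^5 and 1×10^6 cells in triplicate tubes got ~200 Kcpm radiotracer for 1 hr at 22°C. Tubes were centrifuged and pellets washed with PBS; wash and pellet were gamma-counted. Uptake = % of total added activity in pellet.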
# [2] = Tissue distribution studies in normal ICR mice; format: in vivo; details: tail vein, mean±SEM n=5
# Summary of the method: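 Normal ICR mice (6–8 weeks) received ~15 μCi radiotracer in 100 μL saline by tail vein. At 30, 60, 120 and 180 min mice were euthanized; tissues removed, washed with PBS, weighed and gamma-counted with an injected-dose standard. Values expressed as %ID/g; group differences by unpaired Student's t-test, P<0.05.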
# [3] = system: B16F1 melanoma tumor xenograft; assay: Tissue distribution studies in C57 mice bearing B16F1 tumor xenograft; format: in vivo; details: for F-18 uptake in brain, Percent Injected Dose per gram Tissue / F-18 uptake in heart, Percent Injected Dose per gram Tissue / F-18 uptake in intestine, Percent Injected Dose per gram Tissue / F-18 uptake in kidneys, Percent Injected Dose per gram Tissue / F-18 uptake in liver, Percent Injected Dose per gram Tissue / F-18 uptake in lung, Percent Injected Dose per gram Tissue / F-18 uptake in muscle, Percent Injected Dose per gram Tissue / F-18 uptake in spleen, Percent Injected Dose per gram Tissue / F-18 uptake in the tumor / F-18 uptake in blood, Percent Injected Dose per gram Tissue / F-18 uptake in bone, Percent Injected Dose per gram Tissue: C57 mice bearing B16F1 melanoma tumor xenograft; for F-18 uptake in brain, Percent Injected Dose per gram Tissue / F-18 uptake in heart, Percent Injected Dose per gram Tissue / F-18 uptake in intestine, Percent Injected Dose per gram Tissue / F-18 uptake in kidneys, Percent Injected Dose per gram Tissue / F-18 uptake in liver, Percent Injected Dose per gram Tissue / F-18 uptake in lung, Percent Injected Dose per gram Tissue / F-18 uptake in muscle, Percent Injected Dose per gram Tissue / F-18 uptake in spleen, Percent Injected Dose per gram Tissue / F-18 uptake in blood, Percent Injected Dose per gram Tissue / F-18 uptake in bone, Percent Injected Dose per gram Tissue: tail vein, mean±SEM n=5; for F-18 uptake in the tumor: n=5
# Summary of the method: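 C57 mice (6–8 weeks) inoculated in the right flank with ~5×10^6 B16F1 cells in 0.1 mL Matrigel:PBS (50:50). Studied once tumors exceeded 200 mm³. ~15 μCi radiotracer in 100 μL saline given by tail vein. Mice euthanized at 30, 60, 120 and 180 min; tissues washed, weighed and gamma-counted against an injected-dose standard. %ID/g ([…], n=5) and tumor-to-tissue ratios reported.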
# sigma-1 receptor = sigma-1 receptor (Cavia porcellus, UniProt Q60492); assay: Sigma-1 receptor competitive binding assay; parameters: species or system guinea pig
# Summary of the method: (§1)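 Sigma-1: guinea pig brain membranes with 3H-PENT. Sigma-2: rat liver membranes from Sprague-Dawley rats with 3H-DTG, plus 1 μM dextrallorphane to mask sigma-1 sites.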
# sigma-2 receptor = target: T1, sigma-2 receptor (Rattus norvegicus, UniProt Q5U3Y7); assay: Sigma-2 receptor competitive binding assay
# T1 sequence (Q5U3Y7 1-176): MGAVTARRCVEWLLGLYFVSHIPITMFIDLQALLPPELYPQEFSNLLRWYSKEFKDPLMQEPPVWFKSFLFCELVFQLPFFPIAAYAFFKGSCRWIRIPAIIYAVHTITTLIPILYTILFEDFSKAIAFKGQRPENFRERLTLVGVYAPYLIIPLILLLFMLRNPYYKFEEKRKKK
# Summary of the method: as §1
# [4] = C57 normal mice, cited from earlier work
# [5] = C57 mice bearing B16F1 melanoma tumor, 180 min post-injection
# sigma-1 receptor, sequence (Q60492 whole entry): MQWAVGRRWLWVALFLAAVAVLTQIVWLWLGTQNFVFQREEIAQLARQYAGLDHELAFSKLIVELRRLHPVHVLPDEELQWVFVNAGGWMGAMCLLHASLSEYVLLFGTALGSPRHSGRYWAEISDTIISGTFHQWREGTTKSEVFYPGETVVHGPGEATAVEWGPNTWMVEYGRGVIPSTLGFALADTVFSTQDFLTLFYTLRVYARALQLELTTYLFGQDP
structure (smiles),measurement,setting,value
"CCN(CC)CCNC(=O)c1ccc([18F])cc1 [[^18F]-DAFBA, N-(2-diethylaminoethyl)-4-[^18F]fluorobenzamide]",logP,[1],1.7
same,percent uptake by cells (percent of total added radioactivity),B16F1 melanoma cells,5.60±2.67%
same,"F-18 uptake in blood, Percent Injected Dose per gram Tissue",[2]; 30 min post injection,0.78 ± 0.07 %ID/g
same,"F-18 uptake in bone, Percent Injected Dose per gram Tissue",[2]; 30 min post injection,0.81 ± 0.19 %ID/g
same,"F-18 uptake in brain, Percent Injected Dose per gram Tissue",[2]; 30 min post injection,2.16 ± 0.32 %ID/g
same,"F-18 uptake in heart, Percent Injected Dose per gram Tissue",[2]; 30 min post injection,1.10 ± 0.14 %ID/g
same,"F-18 uptake in kidneys, Percent Injected Dose per gram Tissue",[2]; 30 min post injection,4.13 ± 0.68 %ID/g
same,"F-18 uptake in liver, Percent Injected Dose per gram Tissue",[2]; 30 min post injection,3.12 ± 0.62 %ID/g
same,"F-18 uptake in lung, Percent Injected Dose per gram Tissue",[2]; 30 min post injection,1.75 ± 0.43 %ID/g
same,"F-18 uptake in muscle, Percent Injected Dose per gram Tissue",[2]; 30 min post injection,0.88 ± 0.13 %ID/g
same,"F-18 uptake in spleen, Percent Injected Dose per gram Tissue",[2]; 30 min post injection,2.35 ± 0.07 %ID/g
same,"F-18 uptake in blood, Percent Injected Dose per gram Tissue",[2]; 60 min post injection,0.67 ± 0.05 %ID/g
same,"F-18 uptake in brain, Percent Injected Dose per gram Tissue",[2]; 60 min post injection,1.54 ± 0.24 %ID/g
same,"F-18 uptake in heart, Percent Injected Dose per gram Tissue",[2]; 60 min post injection,0.92 ± 0.10 %ID/g
same,"F-18 uptake in intestine, Percent Injected Dose per gram Tissue",[2]; 60 min post injection,1.39 ± 0.54 %ID/g
same,"F-18 uptake in liver, Percent Injected Dose per gram Tissue",[2]; 60 min post injection,3.61 ± 0.48 %ID/g
same,"F-18 uptake in lung, Percent Injected Dose per gram Tissue",[2]; 60 min post injection,1.84 ± 0.41 %ID/g
same,"F-18 uptake in muscle, Percent Injected Dose per gram Tissue",[2]; 60 min post injection,0.65 ± 0.11 %ID/g
same,"F-18 uptake in spleen, Percent Injected Dose per gram Tissue",[2]; 60 min post injection,1.87 ± 0.46 %ID/g
same,"F-18 uptake in brain, Percent Injected Dose per gram Tissue",[2]; 120 min post injection,0.52 ± 0.07 %ID/g
same,"F-18 uptake in heart, Percent Injected Dose per gram Tissue",[2]; 120 min post injection,0.28 ± 0.05 %ID/g
same,"F-18 uptake in intestine, Percent Injected Dose per gram Tissue",[2]; 120 min post injection,0.26 ± 0.26 %ID/g
same,"F-18 uptake in kidneys, Percent Injected Dose per gram Tissue",[2]; 120 min post injection,1.58 ± 0.51 %ID/g
same,"F-18 uptake in blood, Percent Injected Dose per gram Tissue",[2]; 180 min post injection,0.21 ± 0.03 %ID/g
same,"F-18 uptake in bone, Percent Injected Dose per gram Tissue",[2]; 180 min post injection,0.24 ± 0.10 %ID/g
same,"F-18 uptake in heart, Percent Injected Dose per gram Tissue",[2]; 180 min post injection,0.23 ± 0.03 %ID/g
same,"F-18 uptake in intestine, Percent Injected Dose per gram Tissue",[2]; 180 min post injection,0.40 ± 0.11 %ID/g
same,"F-18 uptake in kidneys, Percent Injected Dose per gram Tissue",[2]; 180 min post injection,1.34 ± 0.36 %ID/g
same,"F-18 uptake in liver, Percent Injected Dose per gram Tissue",[2]; 180 min post injection,1.12 ± 0.20 %ID/g
same,"F-18 uptake in lung, Percent Injected Dose per gram Tissue",[2]; 180 min post injection,0.49 ± 0.07 %ID/g
same,"F-18 uptake in spleen, Percent Injected Dose per gram Tissue",[2]; 180 min post injection,0.53 ± 0.08 %ID/g
same,"F-18 uptake in brain, Percent Injected Dose per gram Tissue",[3]; 30 min post injection,2.02 ± 0.35 %ID/g
same,"F-18 uptake in heart, Percent Injected Dose per gram Tissue",[3]; 30 min post injection,1.25 ± 0.28 %ID/g
same,"F-18 uptake in intestine, Percent Injected Dose per gram Tissue",[3]; 30 min post injection,1.94 ± 0.51 %ID/g
same,"F-18 uptake in kidneys, Percent Injected Dose per gram Tissue",[3]; 30 min post injection,4.50 ± 1.33 %ID/g
same,"F-18 uptake in liver, Percent Injected Dose per gram Tissue",[3]; 30 min post injection,3.27 ± 0.90 %ID/g
same,"F-18 uptake in lung, Percent Injected Dose per gram Tissue",[3]; 30 min post injection,2.46 ± 1.27 %ID/g
same,"F-18 uptake in muscle, Percent Injected Dose per gram Tissue",[3]; 30 min post injection,1.09 ± 0.18 %ID/g
same,"F-18 uptake in spleen, Percent Injected Dose per gram Tissue",[3]; 30 min post injection,2.14 ± 0.41 %ID/g
same,F-18 uptake in the tumor,[3]; 60 min post injection,7.00±2.76 %ID/g
same,"F-18 uptake in blood, Percent Injected Dose per gram Tissue",[3]; 60 min post injection,0.68 ± 0.21 %ID/g
same,"F-18 uptake in bone, Percent Injected Dose per gram Tissue",[3]; 60 min post injection,0.90 ± 0.27 %ID/g
same,"F-18 uptake in brain, Percent Injected Dose per gram Tissue",[3]; 60 min post injection,1.68 ± 0.43 %ID/g
same,"F-18 uptake in heart, Percent Injected Dose per gram Tissue",[3]; 60 min post injection,1.27 ± 0.50 %ID/g
same,"F-18 uptake in intestine, Percent Injected Dose per gram Tissue",[3]; 60 min post injection,1.98 ± 0.88 %ID/g
same,"F-18 uptake in kidneys, Percent Injected Dose per gram Tissue",[3]; 60 min post injection,5.38 ± 1.86 %ID/g
same,"F-18 uptake in liver, Percent Injected Dose per gram Tissue",[3]; 60 min post injection,5.01 ± 2.06 %ID/g
same,"F-18 uptake in lung, Percent Injected Dose per gram Tissue",[3]; 60 min post injection,2.48 ± 1.27 %ID/g
same,"F-18 uptake in muscle, Percent Injected Dose per gram Tissue",[3]; 60 min post injection,1.10 ± 0.38 %ID/g
same,"F-18 uptake in spleen, Percent Injected Dose per gram Tissue",[3]; 60 min post injection,1.83 ± 0.54 %ID/g
same,F-18 uptake in the tumor,[3]; 120 min post injection,6.57±1.66 %ID/g
same,"F-18 uptake in bone, Percent Injected Dose per gram Tissue",[3]; 120 min post injection,0.57 ± 0.32 %ID/g
same,"F-18 uptake in brain, Percent Injected Dose per gram Tissue",[3]; 120 min post injection,0.64 ± 0.40 %ID/g
same,"F-18 uptake in kidneys, Percent Injected Dose per gram Tissue",[3]; 120 min post injection,1.41 ± 0.11 %ID/g
same,"F-18 uptake in liver, Percent Injected Dose per gram Tissue",[3]; 120 min post injection,2.35 ± 1.20 %ID/g
same,"F-18 uptake in lung, Percent Injected Dose per gram Tissue",[3]; 120 min post injection,1.47 ± 0.47 %ID/g
same,"F-18 uptake in muscle, Percent Injected Dose per gram Tissue",[3]; 120 min post injection,0.57 ± 0.54 %ID/g
same,"F-18 uptake in spleen, Percent Injected Dose per gram Tissue",[3]; 120 min post injection,0.71 ± 0.37 %ID/g
same,"F-18 uptake in blood, Percent Injected Dose per gram Tissue",[3]; 180 min post injection,0.13 ± 0.03 %ID/g
same,"F-18 uptake in bone, Percent Injected Dose per gram Tissue",[3]; 180 min post injection,0.17 ± 0.05 %ID/g
same,"F-18 uptake in brain, Percent Injected Dose per gram Tissue",[3]; 180 min post injection,0.29 ± 0.05 %ID/g
same,"F-18 uptake in heart, Percent Injected Dose per gram Tissue",[3]; 180 min post injection,0.21 ± 0.04 %ID/g
same,"F-18 uptake in kidneys, Percent Injected Dose per gram Tissue",[3]; 180 min post injection,0.83 ± 0.23 %ID/g
same,"F-18 uptake in muscle, Percent Injected Dose per gram Tissue",[3]; 180 min post injection,0.17 ± 0.03 %ID/g
same,"F-18 uptake in spleen, Percent Injected Dose per gram Tissue",[3]; 180 min post injection,0.44 ± 0.25 %ID/g
same,tumor to blood ratio,"[3]; C57 mice bearing B16F1 melanoma tumor, 60 min post-injection",8.3±3
same,tumor to liver ratio,[3]; [5],6.33±1.9
same,tumor to lung ratio,[3]; [5],21.90±4.68 and > 20
same,tumor to muscle ratio,[3]; [5],32.91±6.11 and > 20
same,tumor to spleen ratio,[3]; [5],14.90±6.47
"CCN(CC)CCNC(=O)c1ccc(F)cc1 [DAFBA, N-(2-diethylaminoethyl)-4-fluorobenzamide]",IC50,sigma-1 receptor,> 1 µM
same,IC50,sigma-2 receptor,> 1 µM
"CCN(CC)CCNC(=O)c1ccc(OC)c(I)c1 [[^*I]IMBA, [^*I]N-(2-diethylaminoethyl) 3-iodo 4-methoxybenzamide]",radioiodine uptake in blood,[4]; 60 min post injection,0.84±0.08 %ID/g
same,radioiodine uptake in liver,[4]; 60 min post injection,3.09±0.45 %ID/g
same,radioiodine uptake in lungs,[4]; 60 min post injection,1.06±0.23 %ID/g
same,radioiodine uptake in intestine,[4],7.70±4.70 %ID/g
same,radioiodine uptake in the stomach,[4],9.72±1.51 %ID/g
